ChEMBL document CHEMBL3045693, “Metabolism of diethofencarb (isopropyl 3,4-diethoxyphenylcarbamate) in rats: identification of metabolites in urine” (J Agric Food Chem, 2004)

Experiments:
Conditions in all cases: in vivo, 24 h
[1] = Drug excretion in Rattus norvegicus CD Sprague-Dawley (rat) urine assessed as 1-hydroxypropan-2-yl 3-ethoxy-4-hydroxycarbanilate at 300 mg/5ml, po daily for 4 consecutive days measured within 1 day after final dose by NMR/MS analysis; format: ADME, organism-based
In short: (§1)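 Male CD (Sprague-Dawley) rats, 11 weeks old (n=4), housed individually in glass metabolism cages separating urine and feces. [phenyl-14C]-labelled compound given by gastric probe in corn oil at 300 mg/5 mL/kg daily for 4 days. Urine from the day after the last dose: aqueous layer hydrolysed with sulfatase (with β-glucuronidase activity) in 0.2 M acetate pH 5.0, 37 °C, 19 h. Ethyl acetate extraction, then HPLC/TLC purification and NMR/ESI-MS identification.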

[2] = Drug excretion in Rattus norvegicus CD Sprague-Dawley (rat) urine assessed as 2-acetamino-3-{4-ethoxy-3-hydroxy-2-[(isopropoxycarbonyl)amino]phenylthio}propionic acid at 300 mg/5ml, po daily for 4 consecutive days measured within 1 day after final dose by NMR/MS analysis; format: ADME, organism-based; in short: as §1
[3] = Drug excretion in Rattus norvegicus CD Sprague-Dawley (rat) urine assessed as N-(3-ethoxy-4- hydroxyphenyl)acetamide at 300 mg/5ml, po daily for 4 consecutive days measured within 1 day after final dose by NMR/MS analysis; format: ADME, organism-based; in short: as §1
[4] = Drug excretion in Rattus norvegicus CD Sprague-Dawley (rat) urine assessed as 2-{2-ethoxy-4-[(isopropoxycarbonyl)amino]- phenoxy}acetic acid at 300 mg/5ml, po daily for 4 consecutive days measured within 1 day after final dose by NMR/MS analysis; format: ADME, organism-based; in short: as §1
[5] = Drug excretion in Rattus norvegicus CD Sprague-Dawley (rat) urine assessed as 2-acetamino-3-{3-ethoxy-2-hydroxy-5-[(isopropoxycarbonyl) amino]phenylthio}propionic acid at 300 mg/5ml, po daily for 4 consecutive days measured within 1 day after final dose by NMR/MS analysis; format: ADME, organism-based; in short: as §1
[6] = Drug excretion in Rattus norvegicus CD Sprague-Dawley (rat) urine assessed as N-(3-ethoxy-4-hydroxyphenyl)-2-hydroxyacetamide at 300 mg/5ml, po daily for 4 consecutive days measured within 1 day after final dose by NMR/MS analysis; format: ADME, organism-based; in short: as §1
[7] = Drug excretion in Rattus norvegicus CD Sprague-Dawley (rat) urine assessed as (4-acetamino-2-ethoxyphenoxy) acetic acid at 300 mg/5ml, po daily for 4 consecutive days measured within 1 day after final dose by NMR/MS analysis; format: ADME, organism-based; in short: as §1
[8] = Drug excretion in Rattus norvegicus CDSprague-Dawley (rat) urine assessed as isopropyl 3-ethoxy-4- hydroxy-5-(methylthio) carbanilate at 300 mg/5ml, po daily for 4 consecutive days measured within 1 day after final dose by NMR/MS analysis; format: ADME, organism-based, CD Sprague-Dawley; in short: as §1
[9] = Drug excretion in Rattus norvegicus CD Sprague-Dawley (rat) urine assessed as 2-acetamino- 3-[5-acetamino-3-ethoxy-2-hydroxyphenylthio]propionic acid at 300 mg/5ml, po daily for 4 consecutive days measured within 1 day after final dose by NMR/MS analysis; format: ADME, organism-based; in short: as §1
[10] = Drug excretion in Rattus norvegicus CD Sprague-Dawley (rat) urine assessed as 3-(3-ethoxy-4-hydroxyphenyl)-4-hydroxy-5-methyloxazolidin- 2-one at 300 mg/5ml, po daily for 4 consecutive days measured within 1 day after final dose by NMR/MS analysis; format: ADME, organism-based; in short: as §1
[11] = Drug excretion in Rattus norvegicus CD Sprague-Dawley (rat) urine assessed as N-(3-ethoxy-4-hydroxy-5-methylsulfinylphenyl) acetamide at 300 mg/5ml, po daily for 4 consecutive days measured within 1 day after final dose by NMR/MS analysis; format: ADME, organism-based; in short: as §1

Measured: Drug excretion

CCOc1ccc(NC(=O)OC(C)C)cc1OCC [DIETHENOFENCARB]
Active: [1] | [2] | [3] | [4] | [5] | [6] | [7] | [8] | [9] | [10] | [11]
